Screening results: PubChem BioAssay, Broad Institute
GASC1 inh = KDM4C (human) demethylase inhibition; GST-KDM4C 2-372, H3K9me3 peptide, LANCE TR-FRET; inhibition, % at 12.5 µM; 0.15% of 96,000 active;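 active means mean replicate inhibition above about 25%, with at least 55% of replicates also reaching it, limit read from the data, passing the limit was not always enough; inconclusive means only one of those two conditions met; inactive means neither condition met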
Target sequence (Q9H3R0 2-372 limits assumed): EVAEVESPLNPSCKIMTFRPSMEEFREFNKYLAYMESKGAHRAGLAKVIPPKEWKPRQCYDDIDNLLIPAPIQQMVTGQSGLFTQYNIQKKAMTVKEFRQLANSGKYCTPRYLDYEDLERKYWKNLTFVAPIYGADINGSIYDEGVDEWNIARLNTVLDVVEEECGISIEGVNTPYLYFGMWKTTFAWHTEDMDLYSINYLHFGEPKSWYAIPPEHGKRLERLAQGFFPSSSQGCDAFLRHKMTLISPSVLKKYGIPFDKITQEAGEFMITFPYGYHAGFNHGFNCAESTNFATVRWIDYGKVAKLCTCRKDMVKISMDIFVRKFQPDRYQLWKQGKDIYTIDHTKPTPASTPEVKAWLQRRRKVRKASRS
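reagent = H3K9me3 peptide substrate, Fe(II), 2-oxoglutarate | system = GST-tagged GASC-1 (JMJD2C) catalytic fragment, aa 2-372 | amount = enzyme final amount 10 nM | read-out = Fall in 671/618 emission ratio as inhibition | medium = HEPES buffer, pH 7.5, plus ascorbate | schedule = 30 min reaction, 60 min detection, RT | measured by = LANCE TR-FRET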
T cruzi growth-1 = T. cruzi proliferation inhibition | T. cruzi beta-gal in NIH3T3, GalScreen luminescence, 90 h | AID 624255 | inhibition, % at 8.34 µM | 5.9% of 77,000 active;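 active means mean inhibition above about 93%, with at least 55% of replicates each passing it, limit read from the data, passing the limit was not always enough; inconclusive means only one of those two conditions holds; inactive means neither condition holds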
Pf Dd2 inh = P. falciparum Dd2 growth inhibition | SYBR Green, 72 h; hits give low values | activity change, % at 10 µM | 2.3% of 94,000 active | AID 1159554; in the data active means activity change below about -80%; inconclusive means no clear call, values can overlap the other calls
IDH1 R132H inh = inhibitors of human IDH1 R132H | O75874 | IDH1 R132H reductase, diaphorase/resazurin fluorescence, 60 min | inhibition, % at 10 µM | 0.18% of 70,000 active; in the data active means inhibition above about 34%; inconclusive means no clear call, values can overlap the other calls; inactive means below about 11%;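 further: 0% = DMSO and 100% = no enzyme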
T cruzi growth-2 = inhibitors of T. cruzi proliferation | 72% of 5,600 active | inhibition, % at 8.35 µM | shares compounds with T cruzi growth-1 | T. cruzi beta-gal in NIH3T3, GalScreen luminescence, 90 h;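 active means mean replicate inhibition above about 95% and at least 55% of replicates individually reaching it, limit read from the data; inconclusive means only one of the two criteria is met; inactive means neither criterion is met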
T cruzi growth-3 = inhibitors of T. cruzi proliferation; shares compounds with T cruzi growth-1; T. cruzi beta-gal in NIH3T3, GalScreen luminescence, 90 h; inhibition, % at 2.09 µM; 21% of 5,600 active;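 active means mean inhibition above about 95%, with at least 55% of replicates also reaching it, limit read from the data; inconclusive means meets just one of the two conditions; inactive means meets neither condition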;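 further: plate controls were neutral control median for no effect and positive control median for full effect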
NIH3T3 tox = kills mouse NIH/3T3 fibroblasts; shares compounds with T cruzi growth-1; NIH/3T3 viability, CellTiter-Glo ATP luminescence, 90 h; cytotoxicity (signal decrease), % at 8.35 µM; 14% of 5,600 active; AID 651742;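 active means mean signal decrease across replicates above about 35% based on untreated-well scatter, with enough replicates individually passing, limit read from the data; inconclusive means no rule stated though some were filed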;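 further: 0% = median of neutral control wells and 100% = median of positive control wells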
NIH3T3 tox 2 = cytotoxicity in mouse NIH/3T3 fibroblasts | shares compounds with T cruzi growth-1 | NIH/3T3 viability, CellTiter-Glo ATP luminescence, 90 h | inhibition, % at 24.9 µM | 56% of 5,600 active | AID 651744;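 active means mean loss of cell viability signal at or above a set limit, and enough replicates individually reaching it; inconclusive means meets only the mean limit or only the replicate share; inactive means meets neither condition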;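 further: 0% = median of neutral control wells and 100% = median of positive control wells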
The depositor's hits bear a star. Sampled rows, rich in hits. Any-hit rate of the full collection: about 5.8%.

How did N#Cc1cccc(-c2ccc3c(c2)[C@H]2[C@H](CCN2S(=O)(=O)c2cccc(F)c2)[C@H](CO)N3)c1 do in these assays?
GASC1 inh: -6; T cruzi growth-1: 103*; Pf Dd2 inh: 42; T cruzi growth-2: 99*; T cruzi growth-3: 27; NIH3T3 tox: 10; NIH3T3 tox 2: inconclusive

What do the screens show for `C[C@@H]1CCCCO[C@@H](CN(C)Cc2ccc3c(c2)OCO3)[C@@H](C)CN([C@H](C)CO)C(=O)c2cc(NC(=O)Nc3cccc4ccccc34)ccc2O1`?
GASC1 inh: -2; T cruzi growth-1: 93; Pf Dd2 inh: 31

How did C[C@H](NC(=O)C[C@@H]1C[C@@H]2c3cc(NC(=O)C4CCOCC4)ccc3O[C@@H]2[C@@H](CO)O1)c1ccccc1 do in these assays?
GASC1 inh: 0; T cruzi growth-1: -8; Pf Dd2 inh: 0; IDH1 R132H inh: 0

How did C[C@H](CO)N1C[C@H](C)[C@H](CN(C)S(C)(=O)=O)Oc2cc(C#Cc3ccc(F)cc3)ccc2S1(=O)=O do in these assays?
GASC1 inh: 8; T cruzi growth-1: 115*; Pf Dd2 inh: -26; IDH1 R132H inh: -3; T cruzi growth-2: 103*; T cruzi growth-3: 71; NIH3T3 tox: 12; NIH3T3 tox 2: 51*

What do the screens show for `COc1cccc(-c2ccc([C@H]3[C@H](CO)N4C(=O)CN(C(=O)C5CCC5)C[C@@H]34)cc2)c1`?
GASC1 inh: 1; Pf Dd2 inh: -1

What do the screens show for `CC1(C)CC(=O)c2c(O)cc(OCC(=O)c3cccc([N+](=O)[O-])c3)cc2O1`?
IDH1 R132H inh: 0

What do the screens show for `COc1ccc(CCO[C@@H]2O[C@H](CO[C@@H]3OC[C@H](O)[C@H](O)[C@H]3O)[C@@H](OC(=O)/C=C/c3ccc(O)c(OC)c3)[C@H](O[C@@H]3O[C@@H](C)[C@H](O)[C@@H](O)[C@H]3O)[C@H]2O)cc1O`?
IDH1 R132H inh: 0

Results for COc1ccc(S(=O)(=O)Nc2ccc3c(c2)C(=O)N([C@@H](C)CO)C[C@H](C)[C@@H](CN(C)S(=O)(=O)c2ccc(Cl)cc2)OCCCC[C@@H](C)O3)cc1 ?
GASC1 inh: 0; T cruzi growth-1: 99*; Pf Dd2 inh: -75; IDH1 R132H inh: 0; T cruzi growth-2: 101*; T cruzi growth-3: 114*; NIH3T3 tox: -2; NIH3T3 tox 2: 35*

Results for CCC(=O)Nc1ccc2c(c1)OC[C@@H](C)N(C(=O)Cc1ccccn1)C[C@@H](C)[C@@H](OC)CN(C)C2=O ?
GASC1 inh: -1; T cruzi growth-1: 16; Pf Dd2 inh: 3; IDH1 R132H inh: 0

What do the screens show for `C[C@@H]1CCCCO[C@@H](CN(C)CC2CC2)[C@H](C)CN([C@@H](C)CO)C(=O)c2cc(NC(=O)Nc3ccccc3)ccc2O1`?
GASC1 inh: 15; T cruzi growth-1: 82; Pf Dd2 inh: 2

What do the screens show for `COc1ccc(S(=O)(=O)N2CC3(CN(Cc4ccncc4)[C@H](CO)c4[nH]c5cc(OC)ccc5c43)C2)cc1`?
GASC1 inh: 0; Pf Dd2 inh: -62

What do the screens show for `N#C[C@H]1[C@H](c2ccc(C#Cc3cccc(F)c3)cc2)[C@@H](CO)N1C(=O)C1CC1`?
GASC1 inh: 2; T cruzi growth-1: 102*; Pf Dd2 inh: -24; T cruzi growth-2: 104*; T cruzi growth-3: 83; NIH3T3 tox: 14; NIH3T3 tox 2: 15

What do the screens show for `C[C@@H]1CN([C@H](C)CO)C(=O)c2cc(C#CC3(O)CCCC3)cnc2O[C@H]1CN(C)C(=O)C1CCOCC1`?
GASC1 inh: -1; Pf Dd2 inh: 30

Results for C[C@@H]1CN([C@H](C)CO)C(=O)c2cccc(NS(=O)(=O)c3ccc(Cl)cc3)c2O[C@H]1CN(C)Cc1ccc(Oc2ccccc2)cc1 ?
GASC1 inh: 3; T cruzi growth-1: inconclusive; Pf Dd2 inh: -59; IDH1 R132H inh: -1; T cruzi growth-2: 110*; T cruzi growth-3: 64; NIH3T3 tox: -12; NIH3T3 tox 2: 24

What do the screens show for `C[C@@H]1CN([C@H](C)CO)C(=O)c2cc(NC(=O)c3ccncc3)ccc2O[C@@H](C)CCCCO[C@@H]1CN(C)Cc1ccc(C(F)(F)F)cc1`?
GASC1 inh: 1; T cruzi growth-1: 109*; Pf Dd2 inh: -4; IDH1 R132H inh: -1; T cruzi growth-2: 109*; T cruzi growth-3: 52; NIH3T3 tox: 8; NIH3T3 tox 2: 26*

Results for C[C@H](CO)N1C[C@H](C)[C@H](CN(C)C(=O)Nc2ccc3c(c2)OCO3)Oc2ncc(C#Cc3ccc(C(F)(F)F)cc3)cc2C1=O ?
GASC1 inh: -1; T cruzi growth-1: inconclusive; Pf Dd2 inh: -60; IDH1 R132H inh: 2; T cruzi growth-2: 100*; T cruzi growth-3: inconclusive; NIH3T3 tox: 26; NIH3T3 tox 2: 106*

How did O=C(c1ccccn1)N1CC[C@@H]2[C@H]1c1cc(-c3ccc(F)cc3)ccc1N[C@@H]2CO do in these assays?
GASC1 inh: -2; T cruzi growth-1: 105*; Pf Dd2 inh: 16; T cruzi growth-2: 107*; T cruzi growth-3: 63; NIH3T3 tox: 15; NIH3T3 tox 2: 30*

How did CC(C)NC(=O)Nc1ccc2c(c1)C(=O)N(C)[C@@H]1CC[C@@H](CC(=O)Nc3ccccc3)O[C@H]1CO2 do in these assays?
GASC1 inh: 0; T cruzi growth-1: 16; Pf Dd2 inh: -4

Results for O=C(C[C@@H]1CC[C@@H]2[C@H](COC[C@@H](O)CN2C(=O)Nc2ccc(Cl)cc2)O1)NCCc1ccncc1 ?
GASC1 inh: 0; T cruzi growth-1: 119*; Pf Dd2 inh: 19; T cruzi growth-2: 94; T cruzi growth-3: 80; NIH3T3 tox: -14; NIH3T3 tox 2: -8

Results for COc1ccc(S(=O)(=O)N(C)C[C@H]2Oc3ccc(NC(=O)Nc4ccc(C(F)(F)F)cc4)cc3C(=O)N([C@H](C)CO)C[C@H]2C)cc1 ?
GASC1 inh: -3; T cruzi growth-1: inconclusive; Pf Dd2 inh: -18; IDH1 R132H inh: 0; T cruzi growth-2: 103*; T cruzi growth-3: 25; NIH3T3 tox: 42*; NIH3T3 tox 2: 51*

Results for C[C@@H]1CCCCO[C@@H](CN(C)Cc2ccccc2)[C@@H](C)CN([C@H](C)CO)C(=O)c2cc(NC(=O)Nc3ccc(F)cc3)ccc2O1 ?
GASC1 inh: 0; T cruzi growth-1: 101*; Pf Dd2 inh: 28; T cruzi growth-2: 107*; T cruzi growth-3: 56; NIH3T3 tox: 12; NIH3T3 tox 2: 14

How did CC(C)CC#Cc1ccc2c(c1)O[C@H](CN(C)S(=O)(=O)c1ccc(F)cc1)[C@H](C)CN([C@H](C)CO)S2(=O)=O do in these assays?
GASC1 inh: -1; Pf Dd2 inh: -59; IDH1 R132H inh: -1
